What was measured:
RAW264.7 [1] = test: Inhibition of LPS-induced nitric oxide production in mouse RAW264.7 cells by Griess assay; assay type: functional, cell-based
Method in brief: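 LPS-stimulated RAW 264.7 cells; NO output measured as nitrite in culture supernatant by Griess reagent. IC50 derived, reported as mean ± SD from three separate experiments. Aminoguanidine run as positive control.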

RAW264.7 [2] = test: Cytotoxicity against mouse RAW264.7 cells by CCK-8 assay; assay type: cell-based
Method in brief: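 Viability read by CCK-8 on the cells remaining after the Griess nitrite assay of the LPS-stimulated RAW 264.7 cultures.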

| IC50 (RAW264.7 [1]) [µM] | SMILES | Activity (RAW264.7 [2]) |
| --- | --- | --- |
| 19.2 | CC(C)=CCc1c(O)c(CC=C(C)C)c2occ(-c3ccc(O)cc3)c(=O)c2c1O | Non-toxic |
| > 50 | COc1ccc(-c2coc3cc4c(c(O)c3c2=O)C=CC(C)(C)O4)cc1O | Non-toxic |
| > 50 | C=C(C)C(O)Cc1c(O)cc2occ(-c3ccc(OC)cc3)c(=O)c2c1O (stereo not given) | Non-toxic |
| 11.8 | CO[C@@H]1c2c(c(CC=C(C)C)c(O)c3c(=O)c(-c4ccc(O)cc4)coc23)O[C@H]1C(C)(C)O | Non-toxic |
| 12.1 | CC(C)=CCc1c2oc(C(C)(C)O)cc2c(O)c2c(=O)c(-c3ccc(O)cc3)coc12 | Non-toxic |
| > 50 | O=C1c2c(O)cc(O)c(Cc3ccc(O)cc3)c2O[C@H](c2ccc(O)cc2)[C@H]1O | Non-toxic |
| 18.4 | C=C(C)C(O)Cc1c(O)c(CC=C(C)C)c(O)c2c(=O)c(-c3ccc(O)cc3)coc12 (stereo not given) [ERYSENEGALENSEIN E] | Non-toxic |
| > 50 | O=C1c2c(O)c(Cc3ccc(O)cc3)c(O)c(Cc3ccc(O)cc3)c2O[C@H](c2ccc(O)cc2)[C@H]1O [GERICUDRANIN D] | Non-toxic |
| 41.8 | O=C1c2c(cc(O)c(Cc3ccc(O)cc3)c2O)O[C@H](c2ccc(O)cc2)[C@H]1O [GERICUDRANIN E] | Non-toxic |
| 12.7 | C=C(C)C(O)Cc1c(O)c(CC=C(C)C)c2occ(-c3ccc(O)cc3)c(=O)c2c1O (stereo not given) [ISOERYSENEGALENSEIN E] | Non-toxic |
| 18.7 | O=c1c(-c2ccc(O)c(O)c2)coc2cc(O)cc(O)c12 [OROBOL] | Non-toxic |
| 13.1 | CC(C)=CCc1c2c(c3occ(-c4ccc(O)cc4)c(=O)c3c1O)CC(C(C)(C)O)O2 (stereo not given) [SENEGALENSIN] | Non-toxic |

| SMILES | IC50 (RAW264.7 [1]) [µM] | Activity (RAW264.7 [2]) |
| --- | --- | --- |
| N=C(N)NN [PIMAGEDINE] | 28 | – |

— ChEMBL document CHEMBL1151809, “Prenylated and benzylated flavonoids from the fruits of Cudrania tricuspidata” (J Nat Prod, 2009)
